MT stabilizer – microtubule stabilizers in HeLa cells; % tubulin-high responders, % at 10 µM; HeLa tubulin immunostaining HCS, 24 h; share of cells brighter than vehicle mean+2SD; AID 2205; 200,000 tested, 0.83% active;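 active = plate Z-score above 3 for both tubulin-high and condensed-nucleus cell shares, with cell loss under 80%, at 10 µM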;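 note: anti alpha tubulin signal scored within the nucleus-defined area of each cell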
b-catenin transl – modulators of beta-catenin nuclear translocation; HeLa beta-catenin nuclear translocation, immunofluorescence imaging; nuclear translocation activity, % at 5 µM; 190,000 tested, 0.3% active; AID 1665;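 active = nuclear translocation activity above 50% at 5 µM, with a well cell count of 50 or more; inconclusive = wells under 50 cells across six images, flagged as toxic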;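 note: per-cell ratio of nuclear to cytoplasmic median beta-catenin stain intensity; plate controls were DMSO negative control for no effect and GSK-3 inhibitor IX positive control for full effect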
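System: HeLa cells, endogenous beta-catenin; compound dosing: 5 µM primary single dose, 0.1% DMSO, 0.02–20 µM confirmation series; incubation: 24 h compound exposure at 37°C, 5% CO2; signal: beta-catenin immunofluorescence imaging with DAPI; evaluation: % activation, nuclear-to-cytoplasmic median beta-catenin signal ratio per cell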
ROMK mod – modulates human ROMK potassium channel activity | Tet-inducible ROMK, thallium flux fluorescence; actives lie on both sides | B-score at 10 µM | 130,000 tested, 2% active;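 active = signal ratio slope over the read window, or its plate-corrected B-score, at least 3 SD from the plate mean, either direction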;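 note: B-score of the F/F0 ratio slope over 7 to 12 s after thallium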
Target sequence (P48048 whole entry, looked up): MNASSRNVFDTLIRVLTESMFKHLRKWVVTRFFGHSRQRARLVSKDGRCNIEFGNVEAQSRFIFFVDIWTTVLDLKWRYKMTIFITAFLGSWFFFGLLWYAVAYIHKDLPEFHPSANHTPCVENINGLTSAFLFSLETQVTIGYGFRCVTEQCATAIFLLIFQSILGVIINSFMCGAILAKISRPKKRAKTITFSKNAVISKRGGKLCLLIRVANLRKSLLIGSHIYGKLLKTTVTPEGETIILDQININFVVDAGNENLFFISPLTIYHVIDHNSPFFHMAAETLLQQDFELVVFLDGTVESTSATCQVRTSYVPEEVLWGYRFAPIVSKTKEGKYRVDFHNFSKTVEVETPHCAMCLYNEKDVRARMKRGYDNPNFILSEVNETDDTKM
ROMK retest – retested hit modulating human ROMK potassium channel. shares compounds with ROMK mod. ROMK thallium flux, fluorescence ratio; stronger effect = lower value. normalized thallium flux (F/F0 slope) at 10 µM. 3,000 tested, 54% active. AID 1917;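 active = Flux at 10 µM at least 3 SD below or above vehicle control mean in one or both replicates; inconclusive = no clear call, values can overlap the other calls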
* hit, by the source's call. Hits are enriched below; roughly 1.9% of the tested compounds scored in any of these assays.

What do the screens show for `Cc1ccc(C(=O)Nn2cnnc2)cc1S(=O)(=O)N1CCOCC1`?
b-catenin transl: -1

How did CCCNC(=O)Cn1sc2nc(C)cc(C)c2c1=O do in these assays?
b-catenin transl: 0

Results for O=C(COc1ccc(NS(=O)(=O)c2ccc(F)cc2)cc1)N1CCOCC1 ?
MT stabilizer: 2; b-catenin transl: -2; ROMK mod: -0.75

Results for Cc1cccn2c(=O)c(C=O)c(N3CC(C)OC(C)C3)nc12 (configuration not stated) ?
MT stabilizer: 2; b-catenin transl: 1; ROMK mod: -0.27

What do the screens show for `CCN(CC)c1ccc(CNc2nc3ccccc3n2CC)cc1`?
b-catenin transl: 0; ROMK mod: 0.29

How did CCCCn1c(=NC(=O)c2cccnc2)c(C#N)cc2c(=O)n3cccc(C)c3nc21 do in these assays?
MT stabilizer: 2; ROMK mod: 0.75

How did CCOC(=O)c1ccc(Nc2nnc(C)c3ccccc23)cc1 do in these assays?
b-catenin transl: -1

What do the screens show for `O=C1c2ccccc2C(=O)N1CCCn1c(=O)oc2ccccc21`?
MT stabilizer: 3; ROMK mod: 0.79*; ROMK retest: 0.08

How did Cc1ccc(S(=O)(=O)NCCc2ccncc2)cc1 do in these assays?
MT stabilizer: 1

Results for CCOc1ccc(C(=O)Nc2cccc3ncccc23)cc1Br ?
MT stabilizer: 4; b-catenin transl: 0; ROMK mod: 0.56

How did N#CC1=C(N)C(C#N)(C#N)[C@H](c2c(F)cccc2F)[C@H]2CC3(CC=C12)OCCO3 do in these assays?
MT stabilizer: 26*; b-catenin transl: -2; ROMK mod: -3.6*; ROMK retest: 0.053*

What do the screens show for `COc1ccccc1Nc1ncnc2nc[nH]c12`?
MT stabilizer: 2; ROMK mod: 4*; ROMK retest: 0.084

How did Cc1ccc(S(=O)(=O)N2CCC(=O)N(C(COCc3ccc(C(F)(F)F)cc3)C(C)C)CC2)cc1 (configuration not stated) do in these assays?
MT stabilizer: 3; ROMK mod: -1.6

What do the screens show for `CCOC(=O)CCS(=O)(=O)c1nc(-c2ccccc2)cc(C(F)(F)F)n1`?
MT stabilizer: 3; b-catenin transl: -1; ROMK mod: -4.4*; ROMK retest: 0.055*

What do the screens show for `CN(C)c1ccc(NC(=O)CSc2nc3ccccc3c(=O)n2C2CCCCC2)cc1`?
MT stabilizer: 3; b-catenin transl: -3

Results for CCOc1ccc(-n2c(=O)[nH]cc(C(=O)Nc3ccc(OC)c(OC)c3)c2=O)cc1 ?
MT stabilizer: 4; b-catenin transl: 0; ROMK mod: -0.21

Results for COc1cc2oc3ccccc3c2cc1N(CC(=O)N(C)C)S(=O)(=O)c1ccccc1 ?
MT stabilizer: 2; b-catenin transl: 0; ROMK mod: -0.37

How did O=C(CCc1nc2ccccc2c(=O)[nH]1)OCCOc1ccc(Cl)cc1 do in these assays?
MT stabilizer: 6; b-catenin transl: -6; ROMK mod: -0.15

Results for Cc1cc(NC(=O)CSc2nnc(-c3cccnc3)n2Cc2ccccc2)no1 ?
MT stabilizer: 3; b-catenin transl: 0; ROMK mod: -0.65

Results for COc1ccc(S(=O)(=O)Cc2ccc(C(=O)NC3CCCC3)o2)cc1 ?
MT stabilizer: 4

How did C=CCN(c1ccccc1)S(=O)(=O)c1ccc(Cl)c(C(=O)OCC(=O)c2[nH]c(C)c(C(C)=O)c2C)c1 do in these assays?
MT stabilizer: 3

What do the screens show for `COC(=O)c1ccc2c(=O)n(Cc3ccc(C(=O)NC4CCCC4)cc3)c(=S)[nH]c2c1`?
MT stabilizer: 3; b-catenin transl: 0; ROMK mod: 0.12

Results for Cc1cc(C)n(-c2ccc(C(=O)OCC(=O)Nc3ccc(S(=O)(=O)N4CCCCC4)cc3)cc2)n1 ?
MT stabilizer: 1; ROMK mod: 2*; ROMK retest: 0.078

What do the screens show for `CCc1cc(/C(Cc2csc(C)n2)=N/O)c(O)cc1O`?
MT stabilizer: 2; b-catenin transl: -3; ROMK mod: -3.3*; ROMK retest: 0.067*

How did Cc1ccc(OCc2n[nH]c(=S)n2C2CCCCC2)cc1 do in these assays?
MT stabilizer: 2; b-catenin transl: -2; ROMK mod: 1.2

What do the screens show for `COc1ccccc1Nc1nnc(C)c(=O)[nH]1`?
MT stabilizer: 2; b-catenin transl: -5; ROMK mod: 3*; ROMK retest: 0.077

Results for C#CCSc1nnnn1-c1cccc(Cl)c1 ?
b-catenin transl: -2

Results for CC(O)c1nc2ccccc2n1CCOc1ccccc1 (configuration not stated) ?
MT stabilizer: 5; b-catenin transl: 2; ROMK mod: -1.2

What do the screens show for `C/C(=N\NC(=O)c1cccc([N+](=O)[O-])c1)c1cccc(NC(=O)C2CC2)c1`?
MT stabilizer: 2; b-catenin transl: 0

Results for COC(=O)CNC(=O)C(C)NC(=O)CNC(=O)OCc1ccccc1 (configuration not stated) ?
MT stabilizer: 3; b-catenin transl: -2; ROMK retest: 0.077

How did CCOC(=O)C1=C(C)N=C2SC(C(=O)OC)=CC(=O)N2C1c1ccc(OC)cc1 (configuration not stated) do in these assays?
MT stabilizer: 1; b-catenin transl: 5; ROMK mod: -4.5*; ROMK retest: 0.054*

What do the screens show for `COc1ccccc1C1CCN(c2ccc([N+](=O)[O-])c(OC)c2)CC1`?
b-catenin transl: 1

What do the screens show for `CC(=O)c1ccc2noc(-c3cccc(C)c3)c2c1`?
MT stabilizer: 3; b-catenin transl: 2; ROMK mod: 0.27

How did Cc1ccc(C(C(=O)NC2CCCC2)N(Cc2ccc3c(c2)OCO3)C(=O)c2snc(C(N)=O)c2N)cc1 (configuration not stated) do in these assays?
b-catenin transl: 4

How did O=C(C1=C[C@@H]2[C@H]3C(=O)N(c4cccc(Cl)c4)C(=O)[C@H]3[C@@H](C(=O)c3ccc(Cl)cc3)N2C=C1)c1ccccc1 do in these assays?
MT stabilizer: 2; b-catenin transl: 3

What do the screens show for `OCCN(CC(O)Cn1ccc2ccccc21)CC(O)Cn1ccc2ccccc21` (configuration not stated)?
MT stabilizer: 3; b-catenin transl: 0; ROMK mod: -4.8*; ROMK retest: 0.056*

Results for COc1ccc(NC(=O)COC(=O)c2ccc(S(=O)(=O)N(C)c3ccccc3OC)cc2)cc1OC ?
MT stabilizer: 4; b-catenin transl: -5; ROMK mod: -0.6

Results for CCc1nc2ccc(C(=O)O)cc2nc1CC ?
MT stabilizer: 2; b-catenin transl: -2

What do the screens show for `Cc1cccc2c(SCC(=O)NCC3CCCO3)nc(-c3ccc(F)cc3)nc12` (configuration not stated)?
MT stabilizer: 1

Results for Cc1ccc(Cl)cc1N1CCN(S(=O)(=O)c2cccc(S(=O)(=O)N3CCCC3)c2)CC1 ?
MT stabilizer: 4; b-catenin transl: 5; ROMK mod: -3.3*; ROMK retest: 0.07

What do the screens show for `CCOC(=O)c1ccc(-n2c(O)c(/C=N/NC(=O)C3COc4ccccc4O3)c3ccccc3c2=O)cc1` (configuration not stated)?
MT stabilizer: 1; b-catenin transl: 2; ROMK retest: 0.046*

Results for CCc1nc(NC(C)(C)C)c2cnn(-c3ccccc3)c2n1 ?
b-catenin transl: 0

Compound activity as filed in PubChem.
